Consider one compound from ChEMBL document CHEMBL1240389, “In vitro and in vivo activities of the novel anticytomegalovirus compound AIC246” (Antimicrob Agents Chemother, 2010).

Assay [1] deals with Human betaherpesvirus 5. The assay can be described thus: Antiviral activity against human cytomegalovirus infected in human MRC5 cells after 7 days by GFP-based fluorescent reduction assay. Type of assay: functional, organism-based. The conditions noted are these: Human betaherpesvirus 5, MRC5, 168 h. In outline: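 MRC5 fibroblasts (1.5 × 10⁴/well) infected with GFP-expressing HCMV AD169; inoculum removed after adsorption, compound in serial 3-fold dilutions, at least duplicate. 7 days at 37°C, then PBS and GFP units read by CCD camera. EC₅₀ = 50% GFPU reduction versus no-drug virus control by nonlinear regression; mean ± SD of independent experiments.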

The test system of assay [2] is Human betaherpesvirus 5. In words: Antiviral activity against human cytomegalovirus infected in HEL299 cells after 7 days by GFP-based fluorescent reduction assay. The note with it: Human betaherpesvirus 5, HEL 299, 168 h. It counts as functional, organism-based. The gist of the method: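 Fibroblasts of the stated type (1.5 × 10⁴/well) infected with GFP-expressing recombinant AD169 (HCMV-GFP MOI 0.1 or RV-HG MOI 0.2 to 0.5). After adsorption the inoculum was replaced, with 3-fold serial compound dilutions at least in duplicate, and 7 days at 37°C. GFP units were read by CCD camera in PBS. EC₅₀ was derived from GFPU reduction versus untreated infected wells; at least triplicate runs.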

Assay [3] relates to Human betaherpesvirus 5. In words: Antiviral activity against 0.03 MOI human cytomegalovirus AD169 infected in NHDF after 7 days by GFP-based fluorescent reduction assay. The note with it: Human betaherpesvirus 5, AD169, NHDF, 168 h. Type of assay: functional, organism-based. The gist of the method: (§1)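 NHDF cells (1.5 × 10⁴/well) infected with GFP-expressing HCMV AD169 at the stated MOI (range 0.003 to 1 tested). After adsorption the inoculum was replaced, and compound was added in 3-fold serial dilutions, each at least in duplicate. Cells were incubated 7 days at 37°C, then GFP units were read by CCD camera in PBS. EC₅₀ was taken as the % GFPU reduction versus no-drug control. At least triplicate experiments.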

Assay [4] has as its system Human betaherpesvirus 5. In words: Antiviral activity against 0.3 MOI human cytomegalovirus AD169 infected in NHDF after 7 days by GFP-based fluorescent reduction assay. The note with it: Human betaherpesvirus 5, AD169, NHDF, 168 h. It counts as functional, organism-based. The gist of the method: as §1
The test system of assay [5] is Human betaherpesvirus 5. In words: Antiviral activity against 1 MOI human cytomegalovirus AD169 infected in NHDF after 7 days by GFP-based fluorescent reduction assay. Type of assay: functional, organism-based. The conditions noted are these: Human betaherpesvirus 5, AD169, NHDF, 168 h. In outline:
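NHDF cells (1.5 × 10⁴/well) infected with GFP-expressing HCMV AD169 at increasing MOI (0.003 to 1); after adsorption inoculum replaced, compound added in serial 3-fold dilutions, at least duplicate. 7 days at 37°C, medium swapped for PBS, GFP units read by CCD camera. EC₅₀ = 50% GFPU reduction versus no-drug virus control by nonlinear regression; at least triplicate experiments.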

The test system of assay [6] is Human betaherpesvirus 5. In words: Antiviral activity against human cytomegalovirus infected in human fibroblast assessed as decrease in infectious foci size at 50 nM after 5 days by DAPI staining. Type of assay: functional, organism-based. The gist of the method:
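Late-stage infected fibroblasts (strictly cell-associated clinical isolate) cocultured with excess uninfected fibroblasts for 5 days with or without 50 nM drug. Methanol-fixed; IE antigen detected by indirect immunofluorescence (mAb E13, Cy3 secondary), nuclei DAPI-counterstained. Quadruplicate; mean infected cells per focus counted.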

In assay [7] the test system is Human betaherpesvirus 5. In words: Antiviral activity against human cytomegalovirus Davis xenograft mouse model assessed as reduction of viral load administered via oral gavage QD for 9 days measured post last dose. It counts as functional. The conditions noted are these: Human betaherpesvirus 5, Davis, 216 h. The gist of the method: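 NOD SCID mice (18 to 25 g) implanted subcutaneously (dorsoscapular) with Gelfoam sponges seeded with 1 × 10⁶ NHDF cells infected with strain Davis (MOI 0.03), bFGF-treated. From 4 h post-transplant, dosed orally by gavage once daily for 9 days in 2% DMSO/0.5% methylcellulose-PBS, 10 ml/kg. Implants then collagenase-digested; recovered cells titrated by plaque assay on NHDF (PFU/ml).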

Assay [8] relates to Human betaherpesvirus 5. The assay can be described thus: Antiviral activity against human cytomegalovirus AD169 infected in NHDF at 10 times EC50 treated postinfection and measured after 7 days by GFP-based fluorescent reduction assay.

Active and inactive are the calls of the source. The calls are words filed in the database; no cut-off is given here.

For `COc1cccc(N2CCN(C3=Nc4c(F)cccc4[C@H](CC(=O)O)N3c3cc(C(F)(F)F)ccc3OC)CC2)c1` [LETERMOVIR], the half-maximal effective concentration (EC50) with Human betaherpesvirus 5 [1] was determined as 4.5 nM; in the assay on Human betaherpesvirus 5 [2], 3.5 nM; with Human betaherpesvirus 5 [3], 2.9 nM; in the assay with Human betaherpesvirus 5 [4] it was 3.6 nM; with Human betaherpesvirus 5 [5] it was 4.2 nM. Further, the outcome with Human betaherpesvirus 5 [6] and with Human betaherpesvirus 5 [8] was Active. In addition, the median effective dose (ED50) in the assay on Human betaherpesvirus 5 [7] stood at 3 mg/kg/day. Besides, the ED90 with Human betaherpesvirus 5 [7] was determined as 8 mg/kg/day.
